Data: ChEMBL document CHEMBL4513216, “Probing the Open Global Health Chemical Diversity Library for Multistage-Active Starting Points for Next-Generation Antimalarials” (ACS Infect Dis, 2020)

Assay: Toxicity liver stage against HepG2, at 10uM
Format: cell-based
Design: test concentration 10 uM, cell line HepG2-A16-CD81EGFP
Details: human, HepG2-A16-CD81EGFP cells; read-out: INHIBITION
Outline: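 Uninfected HepG2-A16-CD81EGFP cells, 3 × 10^3 per well, 1536-well, plated on prespotted compound at 10 μM final, parasite-free screening media added to match infected plates; puromycin 10 μM positive, DMSO 0.5% negative; run in parallel with 48 h PbLuc assay at 37 °C, 5% CO2; viability by CellTiter-Glo luminescence, normalized to controls.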

Structure (SMILES) | cytotoxicity at 10 µM [%]
CCC(Nc1nccc(C2CCCC2)n1)c1ncccc1C (configuration not stated) | -130
c1ccc2c(c1)CCC21CN(CCc2ccncc2)CCO1 (configuration not stated) | -0.934
CN(Cc1n[nH]c2c1CCCC2)c1cc(N2CCOCC2)nc(N)n1 | -7.7
CN(Cc1ccccc1)CC(C)(C)NC(=O)c1cnns1 | -3.67
O=C(NCc1ccco1)[C@@H]1CC[C@@H]2[C@@H](CCN2Cc2ccc(F)cc2)O1 | -0.748
O=C(NCC1CC1)[C@H]1CC[C@@H]2[C@@H](CCN2Cc2nccs2)O1 | 6.93
CCN(CC)CCNC(=O)CCc1c(C)nn(-c2ccc(Cl)cc2)c1C | -5.93
COC(=O)CC1CCCCN1CC(=O)NCCc1ccc(F)cc1 (configuration not stated) | -8.61
COc1cccc(CCC(=O)Nc2cnc3c(c2)c(C)nn3C)c1OC | 1.67
Cc1cc(C(=O)NC2CCCOc3cc(Cl)ccc32)n(C)n1 (configuration not stated) | 1.97
c1cc(CN2CC[C@@H]3[C@@H](CO[C@H]3CN3CCOCC3)C2)cs1 | -1.19
CC(=O)N1CCn2c(nnc2C2CCCCN2Cc2ccccc2Cl)C1 (configuration not stated) | 10.6
Cc1c[nH]nc1C1CCN(c2cnccn2)C1 (configuration not stated) | 5.3
c1cc(-c2cnc(C3CCNCC3)cn2)n[nH]1 | -2.78
O=C1[C@@H]2CCN(C3CCC3)C[C@@H]2OCCN1Cc1ccncc1 | -135
CCN(C)S(=O)(=O)NCC1CCCN(Cc2ccccc2F)C1 (configuration not stated) | -1.22
Cn1nccc1CCC(=O)N1CCCC(c2cnccn2)C1 (configuration not stated) | -22.7
CCN(Cc1noc(C)n1)C(=O)CCc1scnc1C | 2.13
c1ccc(C2=NOC3(CCN(Cc4c[nH]c5ccccc45)CC3)C2)cc1 | 3.93
CC(C)OCc1cccc(NC(=O)N2CCCC(CCC(N)=O)C2)c1 (configuration not stated) | 3.49
O=C(NCCO)Nc1c(F)cccc1Oc1ccccc1 | 1.36
Cc1nnc(NCCc2nc3ccc(F)cc3n2C)c(C#N)c1C | -0.744
Cc1ccc(CN2CCc3ncnc(C4CC4)c3CC2)s1 | 4.63

Structure (SMILES) | cytotoxicity at 10 µM [%]
CC(C)(CN)NS(=O)(=O)c1c(F)cccc1F | -8.89
CCNC(=O)N1CCCCC1CCNS(C)(=O)=O (configuration not stated) | -7.71
COc1ccccc1[C@@H]1CN(Cc2cnc(N(C)C)nc2)C[C@H]1C(=O)O | -3.89
CC(C)n1ccc2ccc(C(=O)NC3CN4CCC3CC4)cc21 (configuration not stated) | -57.4
COCC(=O)N1CCc2c(nnn2C)C1COCCN1CCCC1 (configuration not stated) | 11.6
CC(C)n1c(=O)[nH]c2cn(-c3ccc(Cl)cc3)c(=O)n21 | -0.769
CSC(C)C(=O)NS(=O)(=O)CCc1ccccc1 (configuration not stated) | 2.88
Cc1ccnc(NC(=O)c2cnc(C3CCCNC3)cn2)c1 (configuration not stated) | 3.33
Cc1noc([C@H]2C[C@H]3OCC[C@H]3N(Cc3ccc(F)cc3)C2)n1 | -76.4
Cc1nc[nH]c1CN1CCC(CNC(=O)c2cccc3cnccc23)C1 (configuration not stated) | -10.1
CC(O)CN1CCC(=O)N(Cc2ccccc2)Cc2ccccc21 (configuration not stated) | -3.37
CCc1nc(CCNC(=O)NC2CC2)sc1C | -14.4
Cc1ccn(CCC(=O)NC(C)Cc2ccco2)n1 (configuration not stated) | -4.1
COCCN(C)C[C@H]1C[C@H](CO)CN(C(=O)c2ccn(C)c(=O)c2)C1 | -2.75
Fc1cnc(N2CC[C@@H]3O[C@@H](COCc4cccnc4)CC[C@@H]32)nc1 | 10.1
CC1(CNC(=O)NCc2ccsc2)CCCS1 (configuration not stated) | 1.82
CC(N(C)Cc1nc2c(cnn2C)c(=O)[nH]1)C(C)(C)C (configuration not stated) | -3.09
O=C(c1ccco1)N1CCOCC2(C1)CN(c1ccoc1)C(=O)CO2 (configuration not stated) | -6.04
O=S1(=O)CCN(Cc2cccnc2)[C@H]2CCN(c3ncccn3)CC[C@H]21 | -11.2
CCc1ncc(C(=O)NCC2CCN(Cc3ccncc3)CC2)cn1 | 8.12
c1cnc(N2CCN(Cn3nccc3-c3cccnc3)CC2)nc1 | 8.99
CN(Cc1cccc(C(N)=O)c1)CC1CCCN1c1cccnn1 (configuration not stated) | -9.75
CCS(=O)(=O)c1ccc2c(c1)OCCCO2 | -2.3

Structure (SMILES) | cytotoxicity at 10 µM [%]
Cc1cnn(C2CN(CC(=O)NCCc3c[nH]c4ccccc34)C2)c1 | -4.01
Cc1cccc(C)c1NC(=O)c1cccc(CN2CCCC2C)c1 (configuration not stated) | 4.73
Cc1nc(O)cc(C2CCN(C(=O)c3ccsc3)CC2)n1 | -4.97
O=C(O)CN1CCC2(CCc3ccccc32)CC1 | -3.7
Cc1nn(C)c2ncc(CNCCc3ccccn3)cc12 | 4.13
Cc1cc2nc(C(C)C)cc(NC(C)c3nncn3C3CCCC3)n2n1 (configuration not stated) | 8.91
CC(C)COC(=O)N1CCCN(Cc2nnc(C(C)(C)C)o2)CC1 | 11.1
CC(C)n1cc(CN2CCCN(C(=O)c3ccco3)CC2)cn1 | -2.27
Cc1ccc(CN2CCN(c3cncc(N(C)C)n3)CC2=O)cc1C | -2.53
O=C(CCc1ccccn1)N1CCc2cc(Cl)cc(Cl)c2C1 | -40.9
CCNc1nc(C)c(C(=O)N(C)Cc2nc(CC)no2)s1 | -6.02
Cc1ccccc1OC1CCN(S(=O)(=O)c2c(C)n[nH]c2C)CC1 | 0.0656
CNC(=O)c1cccc(CCNc2ccccn2)c1 | 1.68
COCCCNC(=O)Nc1cccc2ncccc12 | -4.84
CC(C)(C)NC(=O)CNc1ncccn1 | -5.09
CC(=O)N1CCN(C(=O)CCNc2snc(Cl)c2C#N)CC1 | -0.367
O=C(O)c1cn2cc(C(F)(F)F)ccc2n1 | 3.52
CN1CCN(C(=O)c2cn(-c3ccc(C(F)(F)F)cn3)nn2)CC1 | -63
CN(CCCC1CCCO1)S(=O)(=O)NCc1ccccc1 (configuration not stated) | 2.2
Nc1ncccc1CN1C[C@H]2OC(=O)N(Cc3ccccn3)[C@H]2C1 | 13.9
CC(C)n1nc(CN2CCCC2=O)c2c1CN(C(=O)c1ccc[nH]1)C2 | 5.39
CN(Cc1nc(-c2ccccc2)c[nH]1)C(=O)NCC(=O)NC(C)(C)C | 13.4
Cc1ccc(OC2(C(=O)O)CCN(C(=O)c3cc(C)oc3C)CC2)cn1 | 0.0255

Structure (SMILES) | cytotoxicity at 10 µM [%]
CN(Cc1cccnc1)C1CCCN(Cc2noc(C3CC3)n2)C1 (configuration not stated) | -4.95
CSCC(=O)Nc1cccc(Oc2ccccn2)c1 | -6.1
CCc1[nH]c(C2(N)CCCCC2)nc(=O)c1C | 7.61
CC1(C(=O)NCc2cc(F)cc(F)c2)CCOCC1 | 4.32
CN(C)C(=O)C1CCCN1c1ccnc2ccsc12 (configuration not stated) | -16.8
O=C(c1ccccc1N1CCOCC1)N1CCCC(n2ccnc2)C1 (configuration not stated) | -10.7
Cc1cc(Nc2ccc3c(c2)CC(=O)N3)nc(C2CC2)n1 | 0.658
CCCNC(=O)CCNC(=O)N1CCC(=Cc2ccccc2)CC1 | 1.47
CS(=O)(=O)C1CCN(S(=O)(=O)c2ccc(F)c(F)c2)C1 (configuration not stated) | -9.52
N#Cc1ccc(C(=O)O)nc1C=Cc1cccc(Cl)c1 | 13
Cc1ccc(C(=O)N2C[C@H](NS(C)(=O)=O)[C@@H](C(C)C)C2)cc1F | -2.36
CCN1CCN(C)C(=O)C12CCN(C(=O)Cc1ccccn1)CC2 | 0.597
O=C(O)c1cc(-c2ccoc2)cc(S(=O)(=O)NC2CC2)c1 | -2.18
c1ccc(OCCN2CCCCC2Cn2cncn2)cc1 (configuration not stated) | -15.7
COc1cccc2c3c(c(=O)[nH]c12)CCO3 | 5.57
CCc1n[nH]c(C(=O)N2CCCC3(CN(C)C(=O)O3)C2)c1C (configuration not stated) | -44.7
Cc1cccc(-c2nccn2-c2cccc(CC(=O)O)c2)n1 | 4.55
Cc1cc(C(=O)N2CCCCC2c2nc(C)cs2)[nH]n1 (configuration not stated) | -8.13
O=C1NC(c2ccccc2)=N[C@@]12CC[C@@H]1CN(CC3CCOCC3)C[C@@H]12 | 4.01
CCCN(C(=O)c1ccccn1)c1nc2c(s1)CCc1c-2cnn1C | 6.23
CCc1nsc(N2CCc3sccc3C2)n1 | 1.56
Cc1csc(N2CCCN(C(=O)Cc3ccc(C)s3)CC2)n1 | -12
CCc1nc(C(=O)NCc2ccc(N3CCNC(=O)C3)c(F)c2)c[nH]1 | -7.12

Structure (SMILES) | cytotoxicity at 10 µM [%]
Cc1ncsc1C(=O)NC1CCN(Cc2ccc(C#N)cc2)CC1 | -6.46
Cc1cccc(OCC(=O)N(Cc2ccncc2)C2CC2)c1 | -40.4
O=C(COCC1CC1)Nc1ncccc1O | 11
NC(=O)c1ccc(CNCC2CCN(CCO)CC2)cc1 | -9.93
Cc1nc(C)n(CC2CCCN(Cc3noc(C)n3)C2)n1 (configuration not stated) | -1.87
CN(C)C(=O)CN1C[C@H]2CN(Cc3cccc(F)c3)C(=O)[C@H]2C1 | -79.5
CS(=O)(=O)NCc1cnc2n1CCN(Cc1cccnc1)CC2 | 5.66
CS(=O)(=O)N[C@@H]1CCN(Cc2cccnc2)[C@H]1Cc1ccccc1 | -74.5
N#Cc1ccc2c(c1)CN(C(=O)C1CC=CC1)C2c1cnco1 (configuration not stated) | -0.0499
FC(F)(F)c1c[nH]c(C2CCN(c3ncccn3)CC2)n1 | -5.1
CCNC(=O)C1(Cc2cc(-c3ccccc3)no2)CCCN(C(C)C)C1 (configuration not stated) | 1.62
CCn1nc(C)cc1C(=O)Nc1cc(F)ccc1OCC1CCCO1 (configuration not stated) | 2.89
Cc1nccc(CNC(=O)NCCOc2ccc(F)c(F)c2)n1 | -17
NC(=O)Nc1ccc(C(=O)NCCn2cccc2)cc1 | -1.23
Cc1nc(CC2CCCN(Cc3nc4ccccc4c(=O)[nH]3)C2)no1 (configuration not stated) | -44
Cc1cccc(CN2CCCC23CCNC3)n1 (configuration not stated) | 4.82
O=C(NCc1cncc2c1CCN(Cc1ccccc1)C2)C1CC1 | 12.1
Cc1nn(C)c(C)c1C1COCCN1C(=O)c1ccc(Cl)o1 (configuration not stated) | 2.01
Cc1occc(=O)c1OCC(=O)N1CCN(c2cccc(Cl)c2)CC1 | -1.18
CCCn1cc(-c2ccnc(NC3CCc4ccccc4C3)n2)c(C)n1 (configuration not stated) | 81.3
